An excerpt weighted towards active compounds, which were near 1.5% of everything screened.
CXCR6 block: blocks human CXCR6 beta-arrestin recruitment; O00574; CHO-K1 PathHunter CXCR6 beta-arrestin, luminescence; inhibition, % at 20 µM; 360,000 compounds, 0.36% hits; AID 602244; in the data active means inhibition above about 34%, passing the limit was not always enough;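 further: antagonist mode with CXCL16 agonist at 10 nM final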
CCR6 antag: antagonists of human CCR6 receptor. P51684. CHO-K1 CCR6 PathHunter beta-arrestin, luminescence, CCL20-stimulated. inhibition, % at 20 µM. 340,000 compounds, 0.49% hits. AID 493098;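 active means compounds whose inhibition of the agonist-driven luminescence signal at 20 µM reaches about 50%, limit read from the data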;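 further: cells stimulated with CCL20 at 14 nM final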
Target sequence (P51684 whole entry, looked up): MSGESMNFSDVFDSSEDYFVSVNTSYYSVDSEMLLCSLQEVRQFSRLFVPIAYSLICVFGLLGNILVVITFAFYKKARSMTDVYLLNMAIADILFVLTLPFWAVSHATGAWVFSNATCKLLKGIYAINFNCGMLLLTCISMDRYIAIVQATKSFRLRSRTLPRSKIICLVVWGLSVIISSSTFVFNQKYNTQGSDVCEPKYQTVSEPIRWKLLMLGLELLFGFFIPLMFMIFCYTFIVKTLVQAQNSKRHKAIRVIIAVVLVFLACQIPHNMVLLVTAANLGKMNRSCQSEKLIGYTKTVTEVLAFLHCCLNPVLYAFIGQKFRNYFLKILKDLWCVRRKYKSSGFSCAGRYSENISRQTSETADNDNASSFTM
EBI2 block: EBI2 (human) antagonism. inhibition, % at 5 µM. EBI2 beta-arrestin recruitment, luminescence, 7a,25-OHC stimulated. AID 651636. 360,000 compounds, 0.81% hits. P32249; in the data active means inhibition above about 38%;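 further: enzyme fragment complementation signal reports receptor beta-arrestin coupling in cells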
APJ ag: APJ receptor agonism | P35414 | CHO-K1 APJ PathHunter beta-arrestin, luminescence; 0% DMSO wells, 100% apelin | AID 2520 | activation, % at 20 µM | 330,000 compounds, 0.11% hits;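 active means activation more than six SD over the plate average, tested at 20 µM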
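Test system: CHO-K1 APJ beta-arrestin complementation cell line | Compound: Single test compound dose, 20 µM final, 1% DMSO | Incubation: Compound 90 min 25 °C, reagent 1 h | Measured by: beta-gal luminescence | Read-out basis: APJ–arrestin association signal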
APJ antagonist: antagonists of human APJ apelin receptor. P35414. CHO-K1 APJ beta-arrestin complementation, luminescence. inhibition, % at 20 µM. 330,000 compounds, 0.32% hits. AID 2521;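 active means inhibition above about 40% at 20 µM, limit read from the data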;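 further: cells challenged with 10 nM apelin-13 agonist together with compound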
APJ antag confirm: APJ receptor antagonism confirmation; AID 2766; 950 compounds, 66% hits; inhibition, % at 20 µM; shares compounds with APJ antagonist; APJ beta-arrestin recruitment, luminescence, antagonist mode; in the data active means inhibition above about 50%
CXCR6 antag conf: CXCR6 antagonism confirmation, single concentration | shares compounds with CXCR6 block | 700 compounds, 65% hits | inhibition, % at 20 µM | CHO-K1 CXCR6 PathHunter beta-arrestin, luminescence | AID 602409;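 active means mean inhibition over four retests above 40%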;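 further: receptor stimulated with 10 nM CXCL16 agonist; beta-galactosidase fragment complementation upon beta-arrestin recruitment to receptor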
EBI2 conf: EBI2 (human) antagonism, single concentration confirmation; shares compounds with EBI2 block; EBI2 beta-arrestin luminescence, 7a,25-OHC antagonism; inhibition, % at 5 µM; 2,400 compounds, 29% hits; AID 651997;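 active means inhibition of at least 50%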
EBI2 ag: activates EBI2, counter-screen for EBI2 antagonists. shares compounds with EBI2 block. EBI2-expressing cells, agonist mode, luminescence, 60 min; 0% vehicle, 100% 7α,25-dihydroxycholesterol control. activation, % at 5 µM. 2,400 tested, under 10 active;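 active means activation of at least 50%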
bGal counter: inhibits E. coli beta-galactosidase, counter-screen for EBI2 antagonists. purified beta-galactosidase, luminescent Galacton Star, 15 min. inhibition, % at 5 µM. AID 652176. shares compounds with EBI2 block. 2,400 compounds, 1% hits;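 active means replicate-average signal at least 3 plate SD below neutral wells, shown as high inhibition, flagging enzyme-inhibiting false positives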;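 further: higher means stronger loss of beta-gal luminescence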
Numbers stand for hits; - = inactive; . = not tested or not shown.

SMILES	CXCR6 block	CCR6 antag	EBI2 block	APJ ag	APJ antagonist	EBI2 conf	EBI2 ag	bGal counter	others
c1cc2c(cc1[C@H]1OCC3C1CO[C@@H]3c1ccc3c(c1)OCO3)OCO2 (some centres undefined)	-	-	-	-	-	.	.	.
O=C(COc1ccc(Br)cc1)N1CCN(Cc2ccc3c(c2)OCO3)CC1	-	-	92	-	-	70	-	-
O=C(c1cc2cc(Br)ccc2[nH]1)N1CCC2(CC1)OCCO2	-	-	84	-	-	67	-	-
COC(=O)C1(C(=O)O)Cc2cc([N+](=O)[O-])ccc2N2CCCC21 (centres undefined)	-	-	-	-	-	.	.	.
Cc1ccc(OCC(=O)N2CCN(Cc3ccc4c(c3)OCO4)CC2)cc1C	-	-	71	-	-	57	-	-
COc1ccc(N=Cc2c(O)n(CC3CCCO3)c(=O)[nH]c2=O)cc1 (centres undefined)	-	-	55	-	-	-	-	-
COC(=O)C1=C(C(=O)OC)C2OC1c1cc3ccccc3cc12	85	109	-	.	.	.	.	.	CXCR6 antag conf=91
Nc1c(C(=O)OCc2ccccc2)c2nc3ccccc3nc2n1Cc1cccs1	-	-	50	-	63	-	-	-	APJ antag confirm=-
CCC1C(c2ccccc2)NC(c2ccccc2)CC1(O)c1ccc(F)cc1 (centres undefined)	-	-	-	-	-	.	.	.
CN1CCN(C(=O)COc2ccc3ccccc3c2)CC1	-	-	53	-	-	-	-	-
COc1ccc(OCC(=O)N2CCN(Cc3c[nH]c4ccccc34)CC2)cc1	-	-	47	.	.	-	-	-
COCCCn1c(N)c(C(=O)OC(C)COC)c2nc3ccccc3nc21 (centres undefined)	-	-	-	-	-	.	.	.
COc1ccccc1CN1CCN(C(=O)COc2ccc3ccccc3c2)CC1	-	-	70	-	-	-	-	-
COc1ccc(-n2c(O)c(C(C)=NCCc3c[nH]c4ccccc34)c(=O)[nH]c2=O)cc1	-	-	-	-	-	.	.	.
Nc1c(C(=O)NCCN2CCOCC2)c2nc3ccccc3nc2n1Cc1ccccc1	-	-	74	-	-	-	-	-
CCC(C)OC(=O)c1c(N)n(Cc2cccs2)c2nc3ccccc3nc12 (centres undefined)	-	-	44	-	-	-	-	-
COC(=O)C1=C(c2ccc(OCc3ccccc3)cc2)C[C@@H]2CC[C@H]1N2C(=O)NCc1ccccc1OC	-	.	-	.	.	.	.	.
C[C@]12CC[C@@H](O)CC1=CCC1C2CC[C@]2(C)C(=O)[C@H](F)CC12 (some centres undefined)	-	-	-	-	-	.	.	.
C[C@@H]1CN(C2CCC(C#N)(c3ccc(F)cc3)CC2)CC[C@]1(C(=O)O)c1ccccc1 (some centres undefined)	-	-	-	-	-	.	.	.
O=C(COc1ccc2ccccc2c1)N1CCN(CC2CC3C=CC2C3)CC1 (centres undefined)	-	-	85	-	-	63	-	-
Cc1cccc(OCC(=O)N2CCN(Cc3ccc4c(c3)OCO4)CC2)c1	-	-	-	-	-	.	.	.
CCCNC(=O)N1[C@H]2CC[C@@H]1C(C(=O)OC)=C(c1ccc(Cl)c(C(F)(F)F)c1)C2	-	-	-	-	-	.	.	.
CN1CCC(O)(c2ccc(Cl)cc2)C(C(=O)c2ccc(Cl)cc2)C1 (centres undefined)	-	-	-	-	-	.	.	.
O=c1c(C=NCCN2CCNCC2)c(O)n(C2CCCCC2)c(=O)n1C1CCCCC1	-	-	-	-	-	.	.	.
N#Cc1c(/N=C/c2ccc(O)cc2O)sc2c1C1CCN2CC1	-	-	-	-	42	.	.	.	APJ antag confirm=-
SMILES	CXCR6 block	CCR6 antag	EBI2 block	APJ ag	APJ antagonist	EBI2 conf	EBI2 ag	bGal counter	others
CCCCc1ncc(CN2CCCC(C(=O)c3ccc(SC)cc3)C2)[nH]1 (centres undefined)	-	-	-	-	-	.	.	.
CC(C)Oc1cc(-n2c(=S)[nH]c3ccccc3c2=O)c(Cl)cc1Cl	-	-	-	-	-	.	.	.
CSc1ccc(CN2CCN(C(=O)COc3ccc(C)cc3)CC2)cc1	-	-	92	-	-	71	-	-
N[C@@H](Cc1ccccc1)C(=O)N1C[C@H]2C[C@@H](C1)c1cccc(=O)n1C2	-	-	-	-	-	.	.	.
COC(=O)C1=C(c2ccc(OCc3ccccc3)cc2)C[C@@H]2CC[C@H]1N2C(=O)NCc1ccccc1C(F)(F)F	-	.	63	.	.	-	-	-
O=C(COc1ccc(Br)cc1)N1CCN(Cc2ccncc2)CC1	-	-	68	.	.	54	-	-
CCCCc1ccc(NC2=NCCCS2)cc1	-	-	-	-	-	.	.	.
CCOC(=O)[C@]12Cc3cc(OC)ccc3[C@H]1N(C1CCCCC1)C(=O)c1ccccc12	-	.	64	.	.	-	-	-
CCOC(=O)[C@]12Cc3cc(OC)ccc3[C@H]1N(C)C(=O)c1ccccc12	-	.	-	.	.	.	.	.
COC(=O)C1=C(c2c(C)noc2C)C[C@@H]2CC[C@H]1N2C(=O)N1CCC(O)(c2ccc(Cl)cc2)CC1	-	-	42	-	-	-	-	-
O=c1c(C=NCc2cccs2)c(O)n(C2CCCCC2)c(=O)n1C1CCCCC1	-	-	44	-	-	-	-	-
COC(=O)C1=C(c2ccc(F)cc2OCc2ccccc2)C[C@@H]2CC[C@H]1N2C(=O)NCc1cc(C)oc1C(F)(F)F	-	-	-	-	-	.	.	.
COC(=O)C1=C(c2c(C)noc2C)C[C@@H]2CC[C@H]1N2C(=O)N1CCOCC1	-	-	-	-	-	.	.	.
CC1=C(O)C(=O)C=C2C1=CC=C1C2(C)CCC2(C)C3CC(C)(C(=O)O)CCC3(C)CCC12C (centres undefined)	64	.	-	.	.	.	.	.	CXCR6 antag conf=53
CC12CCC3C(CC=C4CC(O)CCC43C)C1C/C(=C\c1cccc(F)c1)C2=O (centres undefined)	-	-	46	-	-	-	-	-
O=c1[nH]c(=O)n(Cc2ccc(F)cc2)c(O)c1/C=N/Nc1ccccc1	-	-	-	-	-	.	.	.
COC(=O)C1=C(c2ccc(Cl)c(C(F)(F)F)c2)C[C@@H]2CC[C@H]1N2C(=O)NCCOc1ccc(OC)cc1	-	-	44	-	-	-	-	-

Compound activity as filed in PubChem BioAssay.
